Assay results from different studies.
Target: Serine/threonine-protein kinase Chk1 (CHEK1, Homo sapiens, UniProt O14757)
One construct used (O14757 1-476): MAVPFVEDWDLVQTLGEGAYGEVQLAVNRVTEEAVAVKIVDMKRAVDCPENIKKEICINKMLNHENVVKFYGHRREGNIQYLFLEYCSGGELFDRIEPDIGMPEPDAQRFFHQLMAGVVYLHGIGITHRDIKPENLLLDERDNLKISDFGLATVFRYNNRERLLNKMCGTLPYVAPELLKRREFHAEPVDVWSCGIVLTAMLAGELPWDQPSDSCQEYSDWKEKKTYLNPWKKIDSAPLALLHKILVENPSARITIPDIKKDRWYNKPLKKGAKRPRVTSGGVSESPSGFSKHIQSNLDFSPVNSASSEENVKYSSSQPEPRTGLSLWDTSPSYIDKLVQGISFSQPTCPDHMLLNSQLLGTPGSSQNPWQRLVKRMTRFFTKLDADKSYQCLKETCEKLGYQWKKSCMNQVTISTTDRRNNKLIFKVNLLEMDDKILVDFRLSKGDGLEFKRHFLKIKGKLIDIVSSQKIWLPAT

CC(=O)N1CCC(c2ccc(C(=O)NC(=N)N)cc2C(F)(F)F)CC1  remaining binding (cell-free assay, competition with immobilised ligand; 1 µM): 95%
CC1CCCN1c1nccc(-c2cnn3ncccc23)n1 (stereo not drawn)  remaining binding (binding; 1 µM): 99%
O=C(NCCCN1CCOCC1)c1ccc(Nc2ncc(Cl)c(-c3ccc(Cl)s3)n2)cc1  remaining binding (binding, competition with immobilised ligand; 1 µM): 57%
N#Cc1ccccc1CSc1nnc2c(n1)[nH]c1ccccc12  remaining binding (binding, competition with immobilised ligand; 10 µM): 87%
O=C(Nc1c[nH]nc1C(=O)NC1CCNCC1)c1cc(F)cc(F)c1  remaining binding (binding, competition with immobilised ligand; 1 µM): 100%
Cc1cc(-n2nc(Cc3cc(F)cc(C(F)(F)F)c3)nc2C)ccc1C(N)=O  remaining binding (cell-free assay, competition with immobilised ligand; 1 µM): 100%
N[C@@H]1CCN(c2nccc(-c3cnn4ncccc34)n2)C1  remaining binding (binding; 1 µM): 100%
Cc1cnc(Nc2ccc(C(=O)N3CCC(N4CCCC4)CC3)cc2)nc1-c1cc2ccccc2s1  remaining binding (binding, competition with immobilised ligand; 1 µM): 33%
CC(=O)Nc1c(C(C)=O)c(=O)n(C)c2nc(-c3ccc(Cl)cc3Cl)c(-c3ccc(Cl)cc3)cc12  remaining binding (cell-free assay, competition with immobilised ligand; 1 µM): 100%
C[C@@H]1CCN(c2nccc(-c3cnn4ncccc34)n2)C1  remaining binding (binding; 1 µM): 100%
CC(C)(C)c1ccc(-c2nc(CBr)nn2-c2cccc(O)c2)cc1  remaining binding (cell-free assay, competition with immobilised ligand; 10 µM): 86%
FC(F)(F)c1ccc2c(c1)nc(-c1cccnc1)n2C1CC1  remaining binding (cell-free assay, competition with immobilised ligand; 1 µM): 100%
CNC(=O)[C@@H]1CC[C@@H](n2c(-c3ccc4cnccc4c3)nc3ccc(C(=O)NCc4cccc(C(N)=O)c4)cc32)C1  remaining binding (binding, competition with immobilised ligand; 1 µM): 100%
C[C@@H]1CN(c2ccc3ncc(-c4ccc5[nH]nc(C6CC6)c5c4)n3n2)C[C@H](C)O1  remaining binding (binding, competition with immobilised ligand; 0.5 µM): 100%
COc1cnc(Nc2cccc(S(N)(=O)=O)c2)nc1N1CCN(c2ccccc2)CC1  remaining binding (binding, competition with immobilised ligand; 1 µM): 100%
N#Cc1ccc(Nc2ccc3[nH]c(=O)[nH]c3c2)c(Cl)c1  remaining binding (cell-free assay, competition with immobilised ligand; 1 µM): 98%
COc1ccnn2ncc(-c3ccnc(N(C)C)n3)c12  remaining binding (binding; 1 µM): 94%
CN(C)C(=O)Cn1cc(-c2nc([C@@](C)(c3ccc(-c4cnc(N)nc4)cc3)C3CC3)no2)cn1  remaining binding (cell-free assay, competition with immobilised ligand; 1 µM): 85%
CN(c1nccc(-c2cnn3ncccc23)n1)C1CC1  remaining binding (binding; 1 µM): 78%
Cc1cc(C)c(-n2ccn3nc(-c4cccnc4)cc23)cc1NC(=O)c1cc(C#N)cc(S(F)(F)(F)(F)F)c1  remaining binding (cell-free assay, competition with immobilised ligand; 0.1 µM): 86%
CN(C)c1ncc(F)c(-c2cnn3ncccc23)n1  remaining binding (binding; 1 µM): 87%
O=C(c1ccc(Nc2ncc(Cl)c(-c3ccc(Cl)s3)n2)cc1)N1CCC(N2CCCC2)CC1  remaining binding (binding, competition with immobilised ligand; 1 µM): 37%
F[C@@H]1CCN(c2nccc(-c3cnn4ncccc34)n2)C1  remaining binding (binding; 1 µM): 92%
FC(F)(F)Oc1cccc(-c2cnc3ccc(-c4ccncc4)nn23)c1  remaining binding (cell-free assay, competition with immobilised ligand; 5 µM): 100%
